# Laboratory results: ChEMBL document CHEMBL1629575, “Clinical outcomes, safety, and pharmacokinetics of OPT-80 in a phase 2 trial with patients with Clostridium difficile infection” (Antimicrob Agents Chemother, 2009)
# Columns and labels:
# [1] = Drug level in clostridium difficile infected patient feces assessed as OP-1118 metabolite level at 100 […], po every 12 hrs for 10 days by RP-HPLC/MS; type: ADME, organism-based; design: route oral; settings: human, in vivo
# Summary of the method: (§1)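 The complete 24-h stool output was collected on day 10 (or the final dosing day if treatment stopped early) and frozen at −80°C. Stool was homogenized in acetonitrile-acetic acid, diluted with acetonitrile, spiked with OP-1393 internal standard, and analysed by RP-HPLC-MS/MS. The assay standard range for parent was 10 to 2,000 ng/ml. Results are reported as mean ± SD in μg/g.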
# [2] = Drug level in clostridium difficile infected patient feces assessed as OP-1118 metabolite level at 400 […], po every 12 hrs for 10 days by RP-HPLC/MS; type: ADME, organism-based; design: route oral; settings: human, in vivo; summary of the method: as §1
# Plasma [3] = experiment: Drug level in clostridium difficile infected patient plasma assessed as OP-1118 metabolite level at 100 […], po every 12 hrs for 10 days by RP-HPLC/MS; type: ADME, organism-based; design: route oral; settings: human, in vivo
# Summary of the method: (§2)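 Plasma was sampled 0.5 h before and 2 h after dosing on the first and last days of the 10-day oral regimen. Samples were methanol-acetic acid precipitated with OP-1393 internal standard, C18 solid-phase extracted, and analysed by RP-HPLC (40°C column) with tandem quadrupole MS. Assay range was 5 to 1,000 ng/ml for parent and OP-1118.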
# [4] = Drug level in clostridium difficile infected patient feces assessed as OP-1118 metabolite level at 200 […], po every 12 hrs for 10 days by RP-HPLC/MS; type: ADME, organism-based; design: route oral; settings: human, in vivo; summary of the method: as §1
# Plasma [5] = experiment: Drug level in clostridium difficile infected patient plasma assessed as OP-1118 metabolite level at 200 […], po every 12 hrs for 10 days by RP-HPLC/MS; type: ADME, organism-based; design: route oral; settings: human, in vivo; summary of the method: as §2
# Plasma [6] = experiment: Drug level in clostridium difficile infected patient plasma assessed as OP-1118 metabolite level at 400 […], po every 12 hrs for 10 days by RP-HPLC/MS; type: ADME, organism-based; design: route oral; settings: human, in vivo; summary of the method: as §2
# Clostridioides difficile [7] = experiment: Antimicrobial activity against Clostridium difficile infected in patient assessed as recurrence of diarrhea within 6 weeks after treatment at 200 mg/kg, po every 12 hrs for 10 days; type: functional
# Plasma [8] = experiment: Drug level in clostridium difficile infected patient plasma at 200 […], po every 12 hrs for 10 days by RP-HPLC/MS; type: ADME, organism-based; design: route oral; settings: human, in vivo; summary of the method: as §2
# Clostridioides difficile [9] = experiment: Antimicrobial activity against Clostridium difficile infected in patient assessed as recurrence of diarrhea within 6 weeks after treatment at 400 mg/kg, po every 12 hrs for 10 days; type: functional
# [10] = Drug level in clostridium difficile infected patient feces at 400 […], po every 12 hrs for 10 days by RP-HPLC/MS; type: ADME, organism-based; design: route oral; settings: human, faeces, read-out: Activity; summary of the method: as §1
# Clostridioides difficile [11] = experiment: Antimicrobial activity against Clostridium difficile infected in patient assessed as clinical failure at 400 […], po every 12 hrs for 10 days; type: functional
# Summary of the method: (§3)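 Phase 2 open-label randomized dose-ranging trial; adults with mild to moderate CDI (primary episode or first relapse, positive toxin by EIA or cytotoxicity assay), oral dosing for 10 days. Clinical failure was defined as the need for additional therapy during the treatment period. Failures underwent C. difficile culture and toxin testing.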
# Clostridioides difficile [12] = experiment: Antimicrobial activity against Clostridium difficile infected in patient assessed as incomplete relief of clostridium difficile associated diarrhea symptom in patient at 400 […], po every 12 hrs for 10 days; type: functional
# Clostridioides difficile [13] = experiment: Antimicrobial activity against Clostridium difficile infected in patient assessed as complete relief of clostridium difficile associated diarrhea symptom in patient at 400 […], po every 12 hrs for 10 days; type: functional
# Clostridioides difficile [14] = experiment: Antimicrobial activity against Clostridium difficile infected in patient assessed as percentage of patient require no further treatment at 200 […], po every 12 hrs for 10 days; type: functional; summary of the method: as §3
# Clostridioides difficile [15] = experiment: Antimicrobial activity against Clostridium difficile infected in patient assessed as clinical failure at 100 […], po every 12 hrs for 10 days; type: functional; summary of the method: as §3
# Clostridioides difficile [16] = experiment: Antimicrobial activity against Clostridium difficile infected in patient assessed as resolution of diarrhea on day 10 at 400 […], po every 12 hrs for 10 days; type: functional
# Summary of the method: (§4)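 Open-label randomized phase 2 trial in mild to moderate CDI patients, oral dosing over a 10-day regimen. Resolution of diarrhea was defined as the first day with one or two non-watery, non-loose stools in 24 h, sustained through treatment up to study day 10. Time to resolution was counted from the first dose.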
# Clostridioides difficile [17] = experiment: Antimicrobial activity against Clostridium difficile infected in patient assessed as incomplete relief of clostridium difficile associated diarrhea symptom in patient at 100 […], po every 12 hrs for 10 days; type: functional
# Clostridioides difficile [18] = experiment: Antimicrobial activity against Clostridium difficile infected in patient assessed as recurrence of diarrhea within 6 weeks after treatment at 100 […], po every 12 hrs for 10 days; type: functional
# Clostridioides difficile [19] = experiment: Antimicrobial activity against Clostridium difficile; type: functional
# Clostridioides difficile [20] = experiment: Antimicrobial activity against Clostridium difficile infected in patient assessed as percentage of patient require further treatment at 400 […], po every 12 hrs for 10 days; type: functional; summary of the method: as §3
# Clostridioides difficile [21] = experiment: Antimicrobial activity against Clostridium difficile infected in patient assessed as percentage of patient require no further treatment at 400 […], po every 12 hrs for 10 days; type: functional; summary of the method: as §3
# Clostridioides difficile [22] = experiment: Antimicrobial activity against Clostridium difficile infected in patient assessed as percentage of patient require no further treatment at 100 […], po every 12 hrs for 10 days; type: functional; summary of the method: as §3
# Clostridioides difficile [23] = experiment: Antimicrobial activity against Clostridium difficile infected in patient assessed as resolving of diarrhea after 10 days at 200 […], po every 12 hrs for 10 days; type: functional; summary of the method: as §4
# [24] = Drug level in clostridium difficile infected patient plasma at 400 […], po every 12 hrs for 10 days by RP-HPLC/MS; type: ADME, organism-based; design: route oral; settings: human, read-out: Activity; summary of the method: as §2
# [25] = Drug level in clostridium difficile infected patient feces at 100 […], po every 12 hrs for 10 days by RP-HPLC/MS; type: ADME, organism-based; design: route oral; settings: human, faeces, read-out: Activity; summary of the method: as §1
# Clostridioides difficile [26] = experiment: Antimicrobial activity against Clostridium difficile infected in patient assessed as percentage of patient require further treatment at 200 […], po every 12 hrs for 10 days; type: functional; summary of the method: as §3
# Clostridioides difficile [27] = experiment: Antimicrobial activity against Clostridium difficile infected in patient assessed as resolving of diarrhea after 10 days at 100 […], po every 12 hrs for 10 days; type: functional; summary of the method: as §4
# Clostridioides difficile [28] = experiment: Antimicrobial activity against Clostridium difficile infected in patient assessed as incomplete relief of clostridium difficile associated diarrhea symptom in patient at 200 […], po every 12 hrs for 10 days; type: functional
# Clostridioides difficile [29] = experiment: Antimicrobial activity against Clostridium difficile infected in patient assessed as percentage of patient require further treatment at 100 […], po every 12 hrs for 10 days; type: functional; summary of the method: as §3
# Clostridioides difficile [30] = experiment: Antimicrobial activity against Clostridium difficile infected in patient assessed as resolution of diarrhea on day 10 at 100 […], po every 12 hrs for 10 days; type: functional; summary of the method: as §4
# Clostridioides difficile [31] = experiment: Antimicrobial activity against Clostridium difficile infected in patient assessed as resolving of diarrhea after 10 days at 400 […], po every 12 hrs for 10 days; type: functional; summary of the method: as §4
# Clostridioides difficile [32] = experiment: Antimicrobial activity against Clostridium difficile infected in patient assessed as complete relief of clostridium difficile associated diarrhea symptom in patient at 100 […], po every 12 hrs for 10 days; type: functional
# [33] = Drug level in clostridium difficile infected patient feces at 200 […], po every 12 hrs for 10 days by RP-HPLC/MS; type: ADME, organism-based; design: route oral; settings: human, faeces, read-out: Activity; summary of the method: as §1
# Clostridioides difficile [34] = experiment: Antimicrobial activity against Clostridium difficile infected in patient assessed as complete relief of clostridium difficile associated diarrhea symptom in patient at 200 […], po every 12 hrs for 10 days; type: functional
# Clostridioides difficile [35] = experiment: Antimicrobial activity against Clostridium difficile infected in patient assessed as resolution of diarrhea on day 10 at 200 […], po every 12 hrs for 10 days; type: functional; summary of the method: as §4
# Clostridioides difficile [36] = experiment: Antimicrobial activity against Clostridium difficile infected in patient assessed as clinical failure at 200 […], po every 12 hrs for 10 days; type: functional; summary of the method: as §3
# [37] = Drug level in clostridium difficile infected patient plasma at 100 […], po every 12 hrs for 10 days by RP-HPLC/MS; type: ADME, organism-based; design: route oral; settings: human, read-out: Activity; summary of the method: as §2
smiles,measurement,setting,value
CCc1c(Cl)c(O)c(Cl)c(O)c1C(=O)O[C@H]1[C@H](O)[C@H](OC)[C@H](OC/C2=C\C=C\C[C@H](O)/C(C)=C/[C@H](CC)[C@@H](O[C@@H]3OC(C)(C)[C@@H](O)[C@H](O)[C@@H]3O)/C(C)=C/C(C)=C/C[C@@H]([C@@H](C)O)OC2=O)O[C@@H]1C,Activity,[1],393 µg/g
same,Activity,[2],760 µg/g
same,Activity,Plasma [3],77.2 ng/mL
same,Activity,[4],430 µg/g
same,Activity,Plasma [5],154.3 ng/mL
same,Activity,Plasma [6],402.3 ng/mL
CCc1c(Cl)c(O)c(Cl)c(O)c1C(=O)O[C@H]1[C@H](O)[C@H](OC)[C@H](OC/C2=C\C=C\C[C@H](O)/C(C)=C/[C@H](CC)[C@@H](O[C@@H]3OC(C)(C)[C@@H](OC(=O)C(C)C)[C@H](O)[C@@H]3O)/C(C)=C/C(C)=C/C[C@@H]([C@@H](C)O)OC2=O)O[C@@H]1C [FIDAXOMICIN],Activity,Clostridioides difficile [7],0%
same,Activity,Plasma [8],9.37e-05 mg/mL
same,Activity,Clostridioides difficile [9],6.3%
same,concentration at 10 days,[10],1.43e+06 ng/g
same,Activity,Clostridioides difficile [11],0%
same,Activity,Clostridioides difficile [12],13.3%
same,Activity,Clostridioides difficile [13],86.7%
same,Activity,Clostridioides difficile [14],18.8%
same,Activity,Clostridioides difficile [15],14%
same,Activity,Clostridioides difficile [16],94%
same,Activity,Clostridioides difficile [17],56.3%
same,Activity,Clostridioides difficile [18],8.3%
same,MIC90,Clostridioides difficile [19],0.125 µg/mL
same,Activity,Clostridioides difficile [20],0%
same,Activity,Clostridioides difficile [21],13.3%
same,Activity,Clostridioides difficile [22],31.3%
same,Activity,Clostridioides difficile [23],7%
same,concentration at 10 days,[24],84.9 ng/mL
same,concentration at 10 days,[25],256000 ng/g
same,Activity,Clostridioides difficile [26],12.5%
same,Activity,Clostridioides difficile [27],14%
same,Activity,Clostridioides difficile [28],37.5%
same,Activity,Clostridioides difficile [29],12.5%
same,Activity,Clostridioides difficile [30],71%
same,Activity,Clostridioides difficile [31],6%
same,Activity,Clostridioides difficile [32],37.5%
same,concentration at 10 days,[33],442000 ng/g
same,Activity,Clostridioides difficile [34],50%
same,Activity,Clostridioides difficile [35],80%
same,Activity,Clostridioides difficile [36],13%
same,concentration at 10 days,[37],12.3 ng/mL
Cc1ncc([N+](=O)[O-])n1CCO [METRONIDAZOLE],MIC90,Clostridioides difficile [19],0.5 µg/mL
CN[C@H](CC(C)C)C(=O)N[C@H]1C(=O)N[C@@H](CC(N)=O)C(=O)N[C@H]2C(=O)N[C@H]3C(=O)N[C@H](C(=O)N[C@H](C(=O)O)c4cc(O)cc(O)c4-c4cc3ccc4O)[C@H](O)c3ccc(c(Cl)c3)Oc3cc2cc(c3O[C@@H]2O[C@H](CO)[C@@H](O)[C@H](O)[C@H]2O[C@H]2C[C@](C)(N)[C@H](O)[C@H](C)O2)Oc2ccc(cc2Cl)[C@H]1O [VANCOMYCIN],MIC90,Clostridioides difficile [19],2 µg/mL
